Data reported in ChEMBL document CHEMBL1667763, “4-anilinoquinoline triazines: a novel class of hybrid antimalarial agents” (Eur J Med Chem, 2011).
pIC50: −log10 of the molar value. Converted amounts (≈) assume the structure as drawn. The source made the active and inactive calls. No cut-off for these calls is given here.

Columns and labels:
[1] = tested on: Plasmodium falciparum 3D7; test: Selectivity index, IC50 for african green monkey Vero cells to IC50 for Plasmodium falciparum 3D7
[2] = tested on: Plasmodium falciparum; test: Antimalarial activity against chloroquine-sensitive Plasmodium falciparum 3D7 infected in erythrocytes after 72 hrs by syber green 1 assay; conditions: 3D7, 72 h
[3] = tested on: Plasmodium yoelii; test: Antimalarial activity against chloroquine-resistant Plasmodium yoelii N-67 infected in Swiss mouse assessed as suppression of parasitaemia level at 50 mg/kg, ip qd for 4 days; assay type: functional; conditions: route intraperitoneal
Outline: (§1)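 Swiss mice (22±2 g), groups of five, inoculated with 1×10^6 P. yoelii N-67 parasitized RBC on day 0; compounds as aqueous suspension with a few drops Tween 80, given intraperitoneally in 0.2 mL once daily days 0–3. Parasitemia from thin blood smears days 4–6, group mean % suppression vs untreated controls; survivors counted on day 28.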

[4] = tested on: Plasmodium yoelii; test: Antimalarial activity against chloroquine-resistant Plasmodium yoelii N-67 infected in Swiss mouse assessed as suppression of parasitaemia level at 25 mg/kg, ip qd for 4 days; assay type: functional; conditions: route intraperitoneal
Outline: as §1

[5] = tested on: Plasmodium yoelii; test: Antimalarial activity against chloroquine-resistant Plasmodium yoelii N-67 infected in Swiss mouse assessed as suppression of parasitaemia level at 100 mg/kg, po qd for 4 days; assay type: functional
Outline: as §1, with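 “orally” for “intraperitoneally”, “0.1” for “0.2”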

[6] = tested on: Plasmodium yoelii; test: Antimalarial activity against chloroquine-resistant Plasmodium yoelii N-67 infected in Swiss mouse assessed as suppression of parasitaemia level at 50 mg/kg, po qd for 4 days; assay type: functional
Outline: as §1, with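 “orally” for “intraperitoneally”, “0.1” for “0.2”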

[7] = tested on: Plasmodium yoelii; test: Antimalarial activity against chloroquine-resistant Plasmodium yoelii N-67 infected in Swiss mouse assessed as mouse survival at 50 mg/kg, ip qd for 4 days; assay type: functional, organism-based; set-up: dose 50 mg/kg
Outline: as §1

[8] = tested on: Plasmodium yoelii; test: Antimalarial activity against chloroquine-resistant Plasmodium yoelii N-67 infected in Swiss mouse assessed as mouse survival at 25 mg/kg, ip qd for 4 days; assay type: functional, organism-based; set-up: dose 25 mg/kg
Outline: as §1

[9] = tested on: Plasmodium yoelii; test: Antimalarial activity against chloroquine-resistant Plasmodium yoelii N-67 infected in Swiss mouse assessed as mouse survival at 100 mg/kg, po qd for 4 days; assay type: functional, organism-based; set-up: dose 100 mg/kg
Outline: as §1, with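 “orally” for “intraperitoneally”, “0.1” for “0.2”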

[10] = tested on: Plasmodium yoelii; test: Antimalarial activity against chloroquine-resistant Plasmodium yoelii N-67 infected in Swiss mouse assessed as mouse survival at 50 mg/kg, po qd for 4 days; assay type: functional, organism-based; set-up: dose 50 mg/kg
Outline: as §1, with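 “orally” for “intraperitoneally”, “0.1” for “0.2”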

[11] = Inhibition of beta-hematin formation after 16 hrs; assay type: functional
Outline: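 Plasma came from male Swiss mice (15–20 g) infected with 1 × 10⁵ infected RBCs. Blood was drawn at 50% parasitemia by cardiac puncture into 2.0% citrate and spun at 4 °C. Hemin substrate ([…]) and compound were incubated in 100 mM acetate buffer, pH 5.1, at 37 °C for 16 h with shaking. The pellet was washed in SDS buffers. IC50 was the mean of three experiments in triplicate.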

| Compound | Selectivity Index [1] | pIC50 [2] | further results |
| --- | --- | --- | --- |
| CNc1nc(Nc2ccccc2)nc(Nc2ccc(Nc3ccnc4cc(Cl)ccc34)cc2)n1 | 290.68 | 7.72 |  |
| Cc1ccc(Nc2nc(Nc3cccc(Nc4ccnc5cc(Cl)ccc45)c3)nc(N3CCN(C)CC3)n2)cc1 | 226.18 | 7.36 |  |
| Clc1ccc2c(Nc3ccc(Nc4nc(NCCCN5CCOCC5)nc(N5CCCCC5)n4)cc3)ccnc2c1 | 170.18 | 7.64 | Activity [3]: 100%; Activity [4]: 100%; Activity [5]: 100%; Activity [6]: 100%; Activity [7]: Active; Activity [8]: inactive; Activity [9]: Active; Activity [10]: inactive; IC50 [11]: 2.71 µg/mL (≈ 4.72 µM) |
| CN1CCN(c2nc(Nc3ccc(Nc4ccnc5cc(Cl)ccc45)cc3)nc(N3CCCCC3)n2)CC1 | 106.35 | 7.46 |  |
| CCN1CCN(c2nc(Nc3ccccc3)nc(Nc3ccc(Nc4ccnc5cc(Cl)ccc45)cc3)n2)CC1 | 192.66 | 8.23 | Activity [3]: 100%; Activity [7]: inactive; IC50 [11]: 2.69 µg/mL (≈ 4.87 µM) |
| Clc1ccc2c(Nc3ccc(Nc4nc(NCc5ccccc5)nc(Nc5ccccc5)n4)cc3)ccnc2c1 | 151.04 | 7.47 |  |
| CNc1nc(Nc2ccc(C)cc2)nc(Nc2ccc(Nc3ccnc4cc(Cl)ccc34)cc2)n1 | 491.91 | 8.19 | Activity [3]: 100%; Activity [7]: inactive; IC50 [11]: 3.16 µg/mL (≈ 6.54 µM) |
| CCN1CCN(c2nc(Nc3ccc(C)cc3)nc(Nc3cccc(Nc4ccnc5cc(Cl)ccc45)c3)n2)CC1 | 229.5 | 7.39 |  |
| CCN(CC)CCNc1nc(Nc2ccc(Nc3ccnc4cc(Cl)ccc34)cc2)nc(Nc2ccccc2C)n1 | 136.49 | 7.58 |  |
| Cc1ccc(Nc2nc(Nc3ccc(Nc4ccnc5cc(Cl)ccc45)cc3)nc(N3CCN(C)CC3)n2)cc1 | 36.39 | 7.91 |  |
| CCCCNc1nc(Nc2ccc(Nc3ccnc4cc(Cl)ccc34)cc2)nc(Nc2ccccc2C)n1 | 821.15 | 7.50 | Activity [3]: 100%; Activity [7]: inactive; IC50 [11]: 2.96 µg/mL (≈ 5.64 µM) |
| CCCCNc1nc(Nc2ccccc2)nc(Nc2ccc(Nc3ccnc4cc(Cl)ccc34)cc2)n1 | 287.22 | 7.73 | Activity [3]: 100%; Activity [7]: inactive; IC50 [11]: 3.08 µg/mL (≈ 6.03 µM) |
| Nc1nc(Nc2ccccc2)nc(Nc2ccc(Nc3ccnc4cc(Cl)ccc34)cc2)n1 | 132.63 | 7.38 |  |
| CCN(CC)CCNc1nc(Nc2ccc(Nc3ccnc4cc(Cl)ccc34)cc2)nc(N2CCCCC2)n1 | 59.71 | 7.41 |  |
| Cc1ccccc1Nc1nc(NCCCN2CCOCC2)nc(Nc2ccc(Nc3ccnc4cc(Cl)ccc34)cc2)n1 | 418.75 | 7.87 |  |
| Cc1ccccc1Nc1nc(Nc2ccc(Nc3ccnc4cc(Cl)ccc34)cc2)nc(N2CCN(C)CC2)n1 | 16.33 | 7.72 |  |
| CCN1CCN(c2nc(Nc3ccc(Nc4ccnc5cc(Cl)ccc45)cc3)nc(Nc3ccccc3C)n2)CC1 | 2.58 | 6.99 |  |
| Cc1ccccc1Nc1nc(N)nc(Nc2ccc(Nc3ccnc4cc(Cl)ccc34)cc2)n1 | 163.54 | 7.53 |  |
| CCN1CCN(c2nc(Nc3ccc(Nc4ccnc5cc(Cl)ccc45)cc3)nc(N3CCCCC3)n2)CC1 | 124.85 | 7.53 | Activity [3]: 100%; Activity [4]: 100%; Activity [5]: 100%; Activity [6]: 100%; Activity [7]: Active; Activity [8]: inactive; Activity [9]: Active; Activity [10]: inactive; IC50 [11]: 2.79 µg/mL (≈ 5.13 µM) |
| CCN1CCN(c2nc(Nc3ccccc3)nc(Nc3cccc(Nc4ccnc5cc(Cl)ccc45)c3)n2)CC1 | 90.51 | 7.22 |  |
| CN1CCN(c2nc(Nc3ccccc3)nc(Nc3ccc(Nc4ccnc5cc(Cl)ccc45)cc3)n2)CC1 | 92.06 | 8.23 |  |

| Compound | Selectivity Index [1] | pIC50 [2] | further results |
| --- | --- | --- | --- |
| CNc1nc(Nc2ccc(Nc3ccnc4cc(Cl)ccc34)cc2)nc(Nc2ccccc2C)n1 | 240.35 | 7.42 |  |
| CCCCNc1nc(Nc2ccc(C)cc2)nc(Nc2ccc(Nc3ccnc4cc(Cl)ccc34)cc2)n1 | 101.03 | 7.35 |  |
| CN1CCN(c2nc(Nc3ccccc3)nc(Nc3cccc(Nc4ccnc5cc(Cl)ccc45)c3)n2)CC1 | 223.4 | 7.33 |  |
| Clc1ccc2c(Nc3ccc(Nc4nc(NC5CCCCC5)nc(N5CCCCC5)n4)cc3)ccnc2c1 | 189.52 | 6.50 |  |
| Cc1ccccc1Nc1nc(Nc2ccc(Nc3ccnc4cc(Cl)ccc34)cc2)nc(NC2CCCCC2)n1 | 449.8 | 6.79 |  |
| CCN1CCN(c2nc(Nc3ccc(C)cc3)nc(Nc3ccc(Nc4ccnc5cc(Cl)ccc45)cc3)n2)CC1 | 35.61 | 7.92 |  |
| Cc1ccc(Nc2nc(N)nc(Nc3ccc(Nc4ccnc5cc(Cl)ccc45)cc3)n2)cc1 | 134.89 | 7.93 |  |
| CCN(CC)CCNc1nc(Nc2ccc(C)cc2)nc(Nc2ccc(Nc3ccnc4cc(Cl)ccc34)cc2)n1 | 64.38 | 7.08 |  |
| Clc1ccc2c(Nc3ccc(Nc4nc(NCCCN5CCOCC5)nc(Nc5ccccc5)n4)cc3)ccnc2c1 | 154.29 | 8.52 | Activity [3]: 100%; Activity [4]: 100%; Activity [5]: 100%; Activity [7]: Active; Activity [8]: inactive; Activity [9]: inactive; IC50 [11]: 2.98 µg/mL (≈ 5.12 µM) |
| CCN(CC)CCNc1nc(Nc2ccccc2)nc(Nc2ccc(Nc3ccnc4cc(Cl)ccc34)cc2)n1 | 79.47 | 7.22 |  |
| Cc1ccc(Nc2nc(NCc3ccccc3)nc(Nc3ccc(Nc4ccnc5cc(Cl)ccc45)cc3)n2)cc1 | 79.44 | 7.20 |  |
| Cc1ccc(Nc2nc(NCCCN3CCOCC3)nc(Nc3cccc(Nc4ccnc5cc(Cl)ccc45)c3)n2)cc1 | 321.48 | 7.46 | Activity [3]: 100%; Activity [7]: inactive; IC50 [11]: 2.7 µg/mL (≈ 4.53 µM) |
| Cc1ccc(Nc2nc(NCCCN3CCOCC3)nc(Nc3ccc(Nc4ccnc5cc(Cl)ccc45)cc3)n2)cc1 | 610.98 | 8.15 | Activity [3]: 100%; Activity [7]: inactive; IC50 [11]: 2.85 µg/mL (≈ 4.78 µM) |
| Clc1ccc2c(Nc3ccc(Nc4nc(Nc5ccccc5)nc(NC5CCCCC5)n4)cc3)ccnc2c1 | 76.97 | 7.19 |  |
| Clc1ccc2c(Nc3ccc(Nc4nc(NCc5ccccc5)nc(N5CCCCC5)n4)cc3)ccnc2c1 | 98.42 | 6.63 |  |
| Cc1ccccc1Nc1nc(NCc2ccccc2)nc(Nc2ccc(Nc3ccnc4cc(Cl)ccc34)cc2)n1 | 2129.68 | 7.56 |  |
| Cc1ccc(Nc2nc(Nc3ccc(Nc4ccnc5cc(Cl)ccc45)cc3)nc(NC3CCCCC3)n2)cc1 | 137.42 | 7.13 |  |
| CCN(CC)CCCC(C)Nc1ccnc2cc(Cl)ccc12 (centres undefined) [CHLOROQUINE] |  |  | IC50 [11]: 3.65 µg/mL (≈ 11.4 µM) |
| CCCCNc1nc(Nc2ccccc2)nc(Nc2cccc(Nc3ccnc4cc(Cl)ccc34)c2)n1 | 156.25 | 7.58 | Activity [3]: 100%; Activity [7]: inactive; IC50 [11]: 2.55 µg/mL (≈ 4.99 µM) |
| CCN(CC)CCNc1nc(Nc2ccccc2)nc(Nc2cccc(Nc3ccnc4cc(Cl)ccc34)c2)n1 | 135.37 | 6.54 |  |
| Clc1ccc2c(Nc3cccc(Nc4nc(NCCCN5CCOCC5)nc(Nc5ccccc5)n4)c3)ccnc2c1 | 90.51 | 6.96 |  |
